In ChEMBL document CHEMBL1671615 (Antimicrob Agents Chemother, 2008):

What was measured:
Serum [1] = experiment: AUC (OBS) in BALB/c mouse serum at 4 to 5 mg/kg administered as inhalable bolus dose by HPLC; type: ADME, organism-based; set-up: dose 4-5 mg/kg; conditions: in vivo, inhaled_or_intranasal
Outline: (§1)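 BALB/c mice (25–30 g, either sex, groups of 4) given 100 μg drug by dry-powder inhalation of spray-dried polylactide microparticles (~10 mg charged, fluidized by 30 actuations over 30 s, nose-only). Noncompartmental extravascular-bolus fit; mean ± SD.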

Mus musculus [2] = experiment: Volume of distribution in BALB/c mouse at 4 to 5 mg/kg, iv administered as single bolus dose by HPLC; type: ADME, organism-based; set-up: dose 4-5 mg/kg, route intravenous; conditions: in vivo
[3] = Plasma concentration in BALB/c mouse at 4 to 5 mg/kg, iv administered as single bolus dose by HPLC; type: ADME, organism-based; set-up: dose 4-5 mg/kg, route intravenous
[4] = Cmax in 10^6 mouse alveolar macrophages at 4 to 5 mg/kg administered as inhalable dose measured 6 hrs postinhalation by HPLC; type: ADME, organism-based, Macrophage; set-up: dose 4-5 mg/kg; conditions: in vivo, inhaled_or_intranasal
Outline: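 Mice inhaled 100 μg drug as dry-powder microparticles. Four animals per time point were anesthetized, and lungs were lavaged with chilled saline containing 0.5 mM EDTA. Recovered alveolar macrophages were counted by hemocytometer and extracted. Drug was measured by HPLC-UV and expressed per 10⁶ cells.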

Mus musculus [5] = experiment: Volume of distribution in BALB/c mouse at 4 to 5 mg/kg administered as inhalable bolus dose by HPLC; type: ADME, organism-based; set-up: dose 4-5 mg/kg; conditions: in vivo, inhaled_or_intranasal; outline: as §1
[6] = Elimination rate constant in human THP1 cells at 3 ug/ml administered as microparticles after 10 mins by HPLC; type: ADME, cell-based; conditions: THP-1 cells
Outline: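 THP-1 cells (10⁶/well) were differentiated with PMA for 14 h, washed, and rested 10 h. Microparticles (12 μg/ml, drug-equivalent 3 μg/ml) were added for 2 h, then washed out. Duplicate wells were lysed by freeze-thaw at serial times and analyzed by HPLC. A one-compartment model with no lag and first-order elimination was fitted.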

[7] = Elimination rate constant in human THP1 cells at 3 ug/ml after 10 mins by HPLC; type: ADME, cell-based; conditions: THP-1 cells
Serum [8] = experiment: AUC (OBS) in BALB/c mouse serum at 4 to 5 mg/kg, iv administered as single bolus dose by HPLC; type: ADME, organism-based; set-up: dose 4-5 mg/kg, route intravenous; conditions: in vivo
[9] = Cmax in 10^6 mouse alveolar macrophages at 4 to 5 mg/kg, iv measured after 4 hrs by HPLC; type: ADME, organism-based, BALB/c, Macrophage; set-up: dose 4-5 mg/kg, route intravenous; conditions: in vivo
Outline: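 After a 100 μg i.v. caudal-vein dose, four mice per time point underwent bronchoalveolar lavage with chilled saline plus 0.5 mM EDTA. Macrophages in the lavage were counted by hemocytometer and lysed, and drug was quantified by HPLC-UV per 10⁶ cells.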

[10] = Clearance in BALB/c mouse at 4 to 5 mg/kg, iv administered as single bolus dose by HPLC; type: ADME, organism-based; set-up: dose 4-5 mg/kg, route intravenous; conditions: in vivo
Mus musculus [11] = experiment: (§2) Clearance in BALB/c mouse at 4 to 5 mg/kg administered as inhalable bolus dose by HPLC; type: ADME, organism-based; set-up: dose 4-5 mg/kg; conditions: in vivo, inhaled_or_intranasal; outline: as §1
[12] = Plasma concentration in BALB/c mouse at 4 to 5 mg/kg administered as inhalable bolus dose by HPLC; type: ADME, organism-based; set-up: dose 4-5 mg/kg; conditions: inhaled or intranasal; outline: as §1
[13] = Half life in BALB/c mouse serum at 4 to 5 mg/kg, iv administered as single bolus dose by HPLC; type: ADME, organism-based; set-up: dose 4-5 mg/kg, route intravenous
[14] = Half life in BALB/c mouse serum at 4 to 5 mg/kg administered as inhalable bolus dose by HPLC; type: ADME, organism-based; set-up: dose 4-5 mg/kg; conditions: inhaled or intranasal; outline: as §1
[15] = as §2; type: ADME, organism-based; set-up: dose 4-5 mg/kg; conditions: BALB/c, in vivo, inhaled or intranasal; outline: as §1

AUC (Serum [1])	Vz (Mus musculus [2])	Cmax [3]	Cmax [4]	Vz (Mus musculus [5])	k el at 10 min, 3 ug/ml [6]	k el at 10 min, 3 ug/ml [7]	AUC (Serum [8])	Cmax [9]	clearance [10]	CL (Mus musculus [11])	Cmax [12]	half-life [13]	half-life [14]	CL/F [15]	Compound
55.34 µg/mL/h	41.34 mL	3240 ng/mL	0.56 µg	1670 mL	0.000102 s⁻¹	9.44e-06 s⁻¹	16.64 µg/mL/h	0.29 µg	0.0738 mL/min	63.9 mL/h	2370 ng/mL				NNC(=O)c1ccncc1 [ISONIAZID]
109.35 µg/mL/h	29.52 mL	3470 ng/mL	1.65 µg	2308.84 mL	1.67e-05 s⁻¹	1.39e-06 s⁻¹	90.82 µg/mL/h	0.32 µg	0.017 mL/min		1590 ng/mL	20.2 h	119 h	0.195 mL/min	CO[C@H]1/C=C/O[C@@]2(C)Oc3c(C)c(O)c4c(c3C2=O)C2=NC3(CCN(CC(C)C)CC3)NC2=C(NC(=O)/C(C)=C\C=C\[C@H](C)[C@H](O)[C@@H](C)[C@@H](O)[C@@H](C)[C@H](OC(C)=O)[C@@H]1C)C4=O [RIFABUTIN]
